# Source: ChEMBL document CHEMBL4020827, “Targeting Multiple Effector Pathways in Pancreatic Ductal Adenocarcinoma with a G-Quadruplex-Binding Small Molecule” (J Med Chem, 2018)
# What was measured:
# PANC-1 [1] = assay: Effect on SMO gene expression in human PANC1 cells at 400 nM after 6 hrs by RNA sequence analysis relative to control; type: functional
# Procedure, shortened: (§1)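 RNA-seq: cells seeded overnight in 60 mm plates (PANC-1 0.35 x 10^6, MIA PaCa-2 1.5 x 10^6 cells/well), then exposed to 400 nM compound for 6 or 24 h against untreated controls. Cell lines mycoplasma-free by RNA-capture ELISA and STR-profiled. Differentially expressed genes called at FDR < 0.1.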
# PANC-1 [2] = assay: Effect on ULK1 gene expression in human PANC1 cells at 400 nM after 6 hrs by RNA sequence analysis relative to control; type: functional; procedure, shortened: as §1
# PANC-1 [3] = assay: Effect on ARF6 gene expression in human PANC1 cells at 400 nM after 24 hrs by RNA sequence analysis relative to control; type: functional
# Procedure, shortened: (§2)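 PANC-1 (0.35 x 10^6) or MIA PaCa-2 (1.5 x 10^6) cells seeded overnight in 60 mm plates, then exposed to 400 nM compound for 6 or 24 h; untreated cells as controls. Cells were mycoplasma-free and STR-certified. Differential expression by RNA-seq, called at FDR < 0.1.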
# MIA PaCa-2 [4] = assay: Effect on MAPK12 gene expression in human MIAPaCa2 cells at 400 nM after 6 hrs by RNA sequence analysis relative to control; type: functional
# MIA PaCa-2 [5] = assay: Effect on MAPK9 gene expression in human MIAPaCa2 cells at 400 nM after 6 hrs by RNA sequence analysis relative to control; type: functional
# MIA PaCa-2 [6] = assay: Effect on PIK3R2 gene expression in human MIAPaCa2 cells at 400 nM after 6 hrs by RNA sequence analysis relative to control; type: functional
# PANC-1 [7] = assay: Effect on mLST8 gene expression in human PANC1 cells at 400 nM after 6 hrs by RNA sequence analysis relative to control; type: functional
# MIA PaCa-2 [8] = assay: Effect on PRDM16 gene expression in human MIAPaCa2 cells at 400 nM after 6 hrs by RNA sequence analysis relative to control; type: functional
# MIA PaCa-2 [9] = assay: Effect on TEAD4 gene expression in human MIAPaCa2 cells at 400 nM after 6 hrs by RNA sequence analysis relative to control; type: functional; procedure, shortened: as §1
# PANC-1 [10] = assay: Effect on TEAD3 gene expression in human PANC1 cells at 400 nM after 24 hrs by RNA sequence analysis relative to control; type: functional; procedure, shortened: as §1
# PANC-1 [11] = assay: Effect on MAPK12 gene expression in human PANC1 cells at 400 nM after 24 hrs by RNA sequence analysis relative to control; type: functional
# PANC-1 [12] = assay: Effect on ULK1 gene expression in human PANC1 cells at 400 nM after 24 hrs by RNA sequence analysis relative to control; type: functional; procedure, shortened: as §1
# MIA PaCa-2 [13] = assay: Effect on AKT1S1 gene expression in human MIAPaCa2 cells at 400 nM after 6 hrs by RNA sequence analysis relative to control; type: functional; procedure, shortened: as §2
# PANC-1 [14] = assay: Effect on GLI2 gene expression in human PANC1 cells at 400 nM after 6 hrs by RNA sequence analysis relative to control; type: functional; procedure, shortened: as §2
# MIA PaCa-2 [15] = assay: Effect on PIK3R2 gene expression in human MIAPaCa2 cells at 400 nM after 24 hrs by RNA sequence analysis relative to control; type: functional
# Homo sapiens = species on record: Homo sapiens; assay: Binding affinity to 5'-FAM/3'-TAMRA labeled human telomeric F21T G-quadruplex DNA assessed as change in melting temperature at 1 uM by FRET assay
# Procedure, shortened: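 FRET melting with FAM/TAMRA dual-labelled oligonucleotides at 400 nM, annealed at 95 °C for 10 min in 60 mM potassium cacodylate pH 7.4 and slowly cooled. Ligand final 1 μM; solution contains 50 mM K+. Fluorescence read every 0.5 °C over 30–100 °C with 30 s hold, excitation 450–495 nm and emission 515–545 nm. ΔTm from curve fitting, triplicate measurements.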
# Mus musculus [16] = assay: Hepatotoxicity in CD-1 nude mouse xenografted with human MIAPaCa2 cells at 15 mg/kg, iv administered twice weekly for 4 weeks by hematoxylin and eosin staining based assay; type: toxicity, organism-based; settings: in vivo, 672 h
# MIA PaCa-2 [17] = assay: Effect on TEAD3 gene expression in human MIAPaCa2 cells at 400 nM after 24 hrs by RNA sequence analysis relative to control; type: functional; procedure, shortened: as §1
# MIA PaCa-2 [18] = assay: Effect on PCK2 gene expression in human MIAPaCa2 cells at 400 nM after 24 hrs by RNA sequence analysis relative to control; type: functional
# MIA PaCa-2 [19] = assay: Effect on TEAD4 gene expression in human MIAPaCa2 cells at 400 nM after 24 hrs by RNA sequence analysis relative to control; type: functional; procedure, shortened: as §1
# MIA PaCa-2 [20] = assay: Effect on GLI4 gene expression in human MIAPaCa2 cells at 400 nM after 6 hrs by RNA sequence analysis relative to control; type: functional; procedure, shortened: as §2
# PANC-1 [21] = assay: Effect on PFKFB4 gene expression in human PANC1 cells at 400 nM after 24 hrs by RNA sequence analysis relative to control; type: functional
# MIA PaCa-2 [22] = assay: Effect on PRKCZ gene expression in human MIAPaCa2 cells at 400 nM after 6 hrs by RNA sequence analysis relative to control; type: functional; procedure, shortened: as §1
# MIA PaCa-2 [23] = assay: Antitumor activity against human MIAPaCa2 cells xenografted in CD-1 nude mouse assessed as change in tumor volume at 15 mg/kg, iv administered twice weekly for 4 weeks measured on day 29 relative to control; type: functional
# Procedure, shortened: (§3)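 Female CD-1 nude mice (2-3 months, 20−25 g) given 5 x 10^6 MIA PaCa-2 cells subcutaneously in right flank with Matrigel; dosing began once tumors were established (approx. 13 days, mean 0.05 cm3). Eight mice/group, IV in saline twice weekly for 28 days (8 doses) against a saline group. Tumors measured by calliper (length × width × height × π/6), with body weight. Student's t test.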
# PANC-1 [24] = assay: Effect on RPTOR gene expression in human PANC1 cells at 400 nM after 24 hrs by RNA sequence analysis relative to control; type: functional; procedure, shortened: as §1
# Mus musculus [25] = assay: Nephrotoxicity in CD-1 nude mouse xenografted with human MIAPaCa2 cells at 15 mg/kg, iv administered twice weekly for 4 weeks by hematoxylin and eosin staining based assay; type: toxicity, organism-based; settings: in vivo, 672 h
# PANC-1 [26] = assay: Effect on TEAD2 gene expression in human PANC1 cells at 400 nM after 24 hrs by RNA sequence analysis relative to control; type: functional; procedure, shortened: as §1
# MIA PaCa-2 [27] = assay: Antitumor activity against human MIAPaCa2 cells xenografted in CD-1 nude mouse assessed as change in tumor volume at 15 mg/kg, iv administered twice weekly for 4 weeks measured on day 62 relative to control; type: functional; procedure, shortened: as §3
# PANC-1 [28] = assay: Effect on ROBO3 gene expression in human PANC1 cells at 400 nM after 6 hrs by RNA sequence analysis relative to control; type: functional; procedure, shortened: as §1
# PANC-1 [29] = assay: Effect on MAPK11 gene expression in human PANC1 cells at 400 nM after 24 hrs by RNA sequence analysis relative to control; type: functional
# PANC-1 [30] = assay: Effect on PLXNA1 gene expression in human PANC1 cells at 400 nM after 6 hrs by RNA sequence analysis relative to control; type: functional
# PANC-1 [31] = assay: Effect on CTBP1 gene expression in human PANC1 cells at 400 nM after 24 hrs by RNA sequence analysis relative to control; type: functional; procedure, shortened: as §2
smiles,measurement,setting,value
O=C1c2ccc3c4c(c(NCCN5CCCC5)cc(c24)C(=O)N1CCCN1CCOCC1)C(=O)N(CCCN1CCOCC1)C3=O,log2FC,PANC-1 [1],-0.92
same,log2FC,PANC-1 [2],0.19
same,log2FC,PANC-1 [3],-0.69
same,log2FC,MIA PaCa-2 [4],-0.47
same,log2FC,MIA PaCa-2 [5],-0.09
same,log2FC,MIA PaCa-2 [6],-0.55
same,log2FC,PANC-1 [7],-0.54
same,log2FC,MIA PaCa-2 [8],-2.73
same,log2FC,MIA PaCa-2 [9],-0.79
same,log2FC,PANC-1 [10],0.07
same,log2FC,PANC-1 [11],-1.44
same,log2FC,PANC-1 [12],-0.81
same,log2FC,MIA PaCa-2 [13],-0.54
same,log2FC,PANC-1 [14],-0.67
same,log2FC,MIA PaCa-2 [15],-1.14
same,ΔTm,Homo sapiens,11.8 °C
same,Activity,Mus musculus [16],Non-Toxic
same,log2FC,MIA PaCa-2 [17],-0.66
same,log2FC,MIA PaCa-2 [18],-0.82
same,log2FC,MIA PaCa-2 [19],-0.31
same,log2FC,MIA PaCa-2 [20],-1.71
same,log2FC,PANC-1 [21],-0.74
same,log2FC,MIA PaCa-2 [22],-1.87
same,Activity,MIA PaCa-2 [23],-73.3%
same,log2FC,PANC-1 [24],-0.5
same,Activity,Mus musculus [25],Non-Toxic
same,log2FC,PANC-1 [26],0.21
same,Activity,MIA PaCa-2 [27],-85%
same,log2FC,PANC-1 [28],-0.75
same,log2FC,PANC-1 [29],-1.6
same,log2FC,PANC-1 [30],-0.84
same,log2FC,PANC-1 [31],-0.98
